The text below walks through data of ChEMBL document CHEMBL1143581, “Cationic chalcone antibiotics. Design, synthesis, and mechanism of action” (2005).

≈ marks a conversion by molar mass, not a printed value. Calls of active or inactive are those of the source. The calls are words filed in the database; no cut-off is given here.

For test [1], the system named is Staphylococcus aureus. The experiment in a line: Minimum inhibitory concentration against Staphylococcus aureus ATCC 33591 (resistant to methicillin). It counts as functional.
For test [2], the system named is Escherichia coli. The experiment in a line: (§1) Minimum inhibitory concentration against Escherichia coli ATCC 25922; NA=not active. The test is classed as functional, organism-based.
For test [3], the system named is Enterococcus faecium. The experiment in a line: Minimum inhibitory concentration against Enterococcus faecium 17501 (vancomycin-resistant clinical isolate). The test is classed as functional.
The test system of test [4] is Enterococcus faecium. Description: Minimum inhibitory concentration against Enterococcus faecium […]. The test is classed as functional.
Test [5] deals with Enterococcus faecium. The experiment in a line: Minimum inhibitory concentration against Enterococcus faecium 17501 (vancomycin-resistant clinical isolate); NA=not active. The test is classed as functional, organism-based.
For test [6], the system named is Enterococcus faecium. Description: Minimum inhibitory concentration against Enterococcus faecium […]; NA=not active. It counts as functional, organism-based. In short, it runs like this: (§2)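 Broth microdilution per NCCLS in Mueller-Hinton medium, run in triplicate, with an added uninoculated compound dilution series in case of precipitation. MIC read as the lowest concentration preventing visible growth; reported values are the mean of three experiments.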

The subject of test [7] is Staphylococcus aureus. The experiment in a line: Minimum inhibitory concentration against Staphylococcus aureus ATCC 33591 (resistant to methicillin); NA=not active. The test is classed as functional, organism-based.
Test [8] deals with Escherichia coli. The test is described as §1. The test is classed as functional, organism-based. In short, it runs like this: as §2
This is another data set of the same source.

For `CN(C)CCNc1cccc(C(=O)/C=C/c2ccc(N3CCN(C)CC3)c(-c3ccccc3)c2)c1`, the minimal inhibitory concentration (MIC) was 75 µM (≈ 35.1 µg/mL) with Staphylococcus aureus [1], 75 µM (≈ 35.1 µg/mL) against Enterococcus faecium [3] and 150 µM (≈ 70.3 µg/mL) in the test on Enterococcus faecium [4]. In the test with Escherichia coli [2], the MIC entry is “inactive”.
Turning to `Cc1cc(C)cc(-c2ccc(OCCN(C)C)c(/C=C/C(=O)c3cccc(N)c3)c2)c1`, the minimum inhibitory concentration (MIC) against Staphylococcus aureus [1], in the test on Enterococcus faecium [3] and against Enterococcus faecium [4] was 10 µM (≈ 4.15 µg/mL) each time. Besides, the MIC result with Escherichia coli [2] is “inactive”.
For the compound `CN(C)CCNc1ccc(C(=O)/C=C/c2ccccc2)cc1`, the MIC result in the test on Enterococcus faecium [5] and in the test on Enterococcus faecium [6] was “inactive” each time. Moreover, the minimum inhibitory concentration (MIC) against Staphylococcus aureus [1] stood at 300 µM (≈ 88.3 µg/mL).
Regarding `COc1ccc(C(=O)/C=C/c2cc(-c3cccc(CO)c3)ccc2N2CCN(C)CC2)c(F)c1`, the MIC result in the test with Staphylococcus aureus [7], in the test on Enterococcus faecium [5] and in the test on Enterococcus faecium [6] was “inactive” throughout.
As to `Cc1cc(C)cc(-c2ccc(OCCN(C)C)c(/C=C/C(=O)c3ccc(N)cc3)c2)c1`, the MIC in the test on Staphylococcus aureus [1] came out at 10 µM (≈ 4.15 µg/mL); in the test with Enterococcus faecium [3], 10 µM (≈ 4.15 µg/mL); against Enterococcus faecium [4], 20 µM (≈ 8.29 µg/mL). Further, the MIC result in the test with Escherichia coli [2] was “inactive”.
As for `CN(C)CCNc1cccc(C(=O)/C=C/c2cc(N3CCN(C)CC3)ccc2-c2ccccc2)c1`, the minimum inhibitory concentration (MIC) in the test with Staphylococcus aureus [1], in the test with Enterococcus faecium [3] and in the test on Enterococcus faecium [4] was 75 µM (≈ 35.1 µg/mL) in each case. Further, the MIC result in the test with Escherichia coli [2] was “inactive”.
Regarding `COc1ccc(C(=O)/C=C/c2cc(-c3ccccc3OC)ccc2N2CCN(C(C)=O)CC2)c(F)c1`, the MIC entry in the test on Staphylococcus aureus [7], in the test on Enterococcus faecium [5] and with Enterococcus faecium [6] was “inactive” throughout.
In the case of `COc1ccc(C(=O)/C=C/c2cc(-c3ccc(C(F)(F)F)cc3)ccc2N2CCN(C)CC2)c(F)c1`, the MIC result in the test on Staphylococcus aureus [7], with Enterococcus faecium [5] and with Enterococcus faecium [6] was “inactive” throughout.
For `Cc1cc(C)cc(-c2ccc(OCCN(C)C)c(/C=C/C(=O)c3ccccc3N)c2)c1`, the results for the minimum inhibitory concentration (MIC) against Staphylococcus aureus [1], against Enterococcus faecium [3] and against Enterococcus faecium [4] were 5 µM (≈ 2.07 µg/mL), 5 µM (≈ 2.07 µg/mL) and 10 µM (≈ 4.15 µg/mL), respectively. Besides, the MIC result in the test on Escherichia coli [8] is “inactive”.
